A short description of experiment [1]: Cytotoxicity against human RPMI8226 cells. It counts as cell-based. Particulars: RPMI-8226.
Experiment [2] can be described thus: Inhibition of trypsin like activity of partially purified human proteasome. It counts as subcellular. Summed up: (§1)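 Purified 20S proteasome isolated from human erythrocytes served as the enzyme source. Inhibition is reported as IC50.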
A short description of experiment [3]: Inhibition of chymotrypsin like activity of partially purified human proteasome. It counts as subcellular. Summed up: as §1
A short description of experiment [4]: Inhibition of caspase like activity of partially purified human proteasome. Format: subcellular. A digest of the protocol: as §1

Molecules are shown by their SMILES. Where only a bound is given, the exact number is not on record here.

Usually IC50 stands for the midpoint of a concentration-inhibition curve. For `COc1ccc(C[C@H](NC(=O)[C@@H](NC(=O)[C@H](Cc2ccc(OC)cc2)NC(=O)c2cc(Cl)ccn2)C(C)C)B(O)O)cc1`, the IC50 stood at 39 nM in experiment [1], 15000 nM in experiment [2], 88 nM in experiment [3] and 21000 nM in experiment [4].
Consider `COc1ccc(C[C@H](NC(=O)[C@@H](NC(=O)[C@H](Cc2ccc(OC)cc2)NC(=O)Cc2ccc3ccccc3c2)C(C)C)B(O)O)cc1`, for which the IC50 in experiment [1] was found to be 170 nM; in experiment [2], 12000 nM; in experiment [3], 22 nM; in experiment [4], 29000 nM.
In the case of `COc1ccc(C[C@H](NC(=O)[C@@H](NC(=O)[C@H](Cc2ccc(OC)cc2)NC(=O)Cc2cccc(Oc3ccccc3)c2)C(C)C)B(O)O)cc1`, the IC50 was found to be 190 nM in experiment [1], 1100 nM in experiment [2], 4.1 nM in experiment [3] and 29000 nM in experiment [4].
In the case of `COc1ccc(C[C@H](NC(=O)[C@@H](NC(=O)[C@H](Cc2ccc(OC)cc2)NC(=O)c2nccc3ccccc23)C(C)C)B(O)O)cc1`, the IC50 was determined as 34 nM in experiment [1], 10000 nM in experiment [2], 41 nM in experiment [3] and 19000 nM in experiment [4].
For the compound `COc1ccc(C[C@H](NC(=O)[C@@H](NC(=O)[C@H](Cc2ccc(OC)cc2)NC(=O)c2cc3ccccc3cn2)C(C)C)B(O)O)cc1`, the IC50 amounted to 93 nM in experiment [1], 9000 nM in experiment [2], 59 nM in experiment [3] and 11000 nM in experiment [4].
Turning to `COc1ccc(C[C@H](NC(=O)[C@@H](NC(=O)[C@H](Cc2ccc(OC)cc2)NC(=O)c2ccc3cnccc3c2)C(C)C)B(O)O)cc1`, the 50% inhibitory concentration (IC50) in experiment [1] is 260 nM; in experiment [2], more than 40000 nM; in experiment [3], 380 nM; in experiment [4], more than 40000 nM.
Consider `COc1ccc(C[C@H](NC(=O)[C@@H](NC(=O)[C@H](Cc2ccc(OC)cc2)NC(=O)Cc2ccc3ccccc3n2)C(C)C)B(O)O)cc1`, for which the IC50 turned out to be 73 nM in experiment [1], 5400 nM in experiment [2], 100 nM in experiment [3] and 16000 nM in experiment [4].
As for `COc1ccc(C[C@H](NC(=O)[C@@H](NC(=O)[C@H](Cc2ccc(OC)cc2)NC(=O)c2cnc3ccccc3c2)C(C)C)B(O)O)cc1`, the IC50 in experiment [1] was 54 nM; in experiment [2], 10000 nM; in experiment [3], 56 nM; in experiment [4], 32000 nM.
For `COc1ccc(C[C@H](NC(=O)[C@@H](NC(=O)[C@H](Cc2ccc(OC)cc2)NC(=O)c2ccnc3ccccc23)C(C)C)B(O)O)cc1`, the IC50 came to 49 nM in experiment [1], 8600 nM in experiment [2], 49 nM in experiment [3] and 24000 nM in experiment [4].
Regarding `COc1ccc(C[C@H](NC(=O)[C@@H](NC(=O)[C@H](Cc2ccc(OC)cc2)NC(=O)c2cccc3cccnc23)C(C)C)B(O)O)cc1`, the IC50 came to 56 nM in experiment [1], 18000 nM in experiment [2], 93 nM in experiment [3] and 16000 nM in experiment [4].
In the case of `COc1ccc(C[C@H](NC(=O)[C@@H](NC(=O)[C@H](Cc2ccc(OC)cc2)NC(=O)c2cnccn2)C(C)C)B(O)O)cc1`, the IC50 in experiment [1] stood at 17 nM; in experiment [2] it was 19000 nM; in experiment [3], 240 nM; in experiment [4] it was 33000 nM.
Take `COc1ccc(C[C@H](NC(=O)[C@@H](NC(=O)[C@H](Cc2ccc(OC)cc2)NC(=O)c2ccccn2)C(C)C)B(O)O)cc1`: the 50% inhibitory concentration (IC50) in experiment [1] came to 13 nM; in experiment [2], 40000 nM; in experiment [3], 230 nM; in experiment [4], 23000 nM.
The matching figures for `COc1ccc(C[C@H](NC(=O)[C@@H](NC(=O)[C@H](Cc2ccc(OC)cc2)NC(=O)c2cccnc2)C(C)C)B(O)O)cc1`: 870 nM, more than 40000 nM, 500 nM and more than 40000 nM.
For the compound `COc1ccc(C[C@H](NC(=O)[C@@H](NC(=O)[C@H](Cc2ccc(OC)cc2)NC(=O)c2ccncc2)C(C)C)B(O)O)cc1`, the IC50 in experiment [1] was 870 nM; in experiment [2], more than 40000 nM; in experiment [3], 2300 nM; in experiment [4], more than 40000 nM.
As for `COc1ccc(C[C@H](NC(=O)[C@@H](NC(=O)[C@H](Cc2ccc(OC)cc2)NC(=O)c2ncccc2C)C(C)C)B(O)O)cc1`, the IC50 was 14 nM in experiment [1], 20000 nM in experiment [2], 85 nM in experiment [3] and more than 40000 nM in experiment [4].
As to `COc1ccc(C[C@H](NC(=O)[C@@H](NC(=O)[C@H](Cc2ccc(OC)cc2)NC(=O)c2cc(C)ccn2)C(C)C)B(O)O)cc1`, the IC50 came out at 14 nM in experiment [1], 20000 nM in experiment [2], 140 nM in experiment [3] and 30000 nM in experiment [4].
Regarding `COc1ccc(C[C@H](NC(=O)[C@@H](NC(=O)[C@H](Cc2ccc(OC)cc2)NC(=O)c2ccc(C)cn2)C(C)C)B(O)O)cc1`, the IC50 in experiment [1] stood at 14 nM; in experiment [2], 14000 nM; in experiment [3], 120 nM; in experiment [4] it was 30000 nM.
For `COc1ccc(C[C@H](NC(=O)[C@@H](NC(=O)[C@H](Cc2ccc(OC)cc2)NC(=O)c2cccc(C)n2)C(C)C)B(O)O)cc1`, the IC50 was determined as 14 nM in experiment [1], 17000 nM in experiment [2], 88 nM in experiment [3] and 30000 nM in experiment [4].
Turning to `COc1ccc(C[C@H](NC(=O)[C@@H](NC(=O)[C@H](Cc2ccc(OC)cc2)NC(=O)c2ncccc2F)C(C)C)B(O)O)cc1`, the IC50 in experiment [1] is 4.9 nM; in experiment [2], 24000 nM; in experiment [3], 140 nM; in experiment [4] it was 25000 nM.
`COc1ccc(C[C@H](NC(=O)[C@@H](NC(=O)[C@H](Cc2ccc(OC)cc2)NC(=O)c2ccc(F)cn2)C(C)C)B(O)O)cc1`: the IC50 in experiment [1] was 19 nM; in experiment [2], 14000 nM; in experiment [3], 81 nM; in experiment [4] it was 30000 nM.
With `COc1ccc(C[C@H](NC(=O)[C@@H](NC(=O)[C@H](Cc2ccc(OC)cc2)NC(=O)c2cccc(F)n2)C(C)C)B(O)O)cc1`, the IC50 worked out at 15 nM in experiment [1], 20000 nM in experiment [2], 110 nM in experiment [3] and 27000 nM in experiment [4].
For `COc1ccc(C[C@H](NC(=O)[C@@H](NC(=O)[C@H](Cc2ccc(OC)cc2)NC(=O)c2ncccc2Cl)C(C)C)B(O)O)cc1`, the IC50 is 9.7 nM in experiment [1], 20000 nM in experiment [2], 83 nM in experiment [3] and 20000 nM in experiment [4].
Regarding `COc1ccc(C[C@H](NC(=O)[C@@H](NC(=O)[C@H](Cc2ccc(OC)cc2)NC(=O)c2ccc(Cl)cn2)C(C)C)B(O)O)cc1`, the IC50 in experiment [1] was 39 nM; in experiment [2], 15000 nM; in experiment [3], 83 nM; in experiment [4], 16000 nM.
For `COc1ccc(C[C@H](NC(=O)[C@@H](NC(=O)[C@H](Cc2ccc(OC)cc2)NC(=O)c2cccc(Cl)n2)C(C)C)B(O)O)cc1`, the IC50 in experiment [1] is 29 nM; in experiment [2] it was 10000 nM; in experiment [3], 100 nM; in experiment [4], 23000 nM.
In the case of `COc1ccc(C[C@H](NC(=O)[C@@H](NC(=O)[C@H](Cc2ccc(OC)cc2)NC(=O)c2nc(Cl)ccc2Cl)C(C)C)B(O)O)cc1`, the IC50 in experiment [1] is 14 nM; in experiment [2], 13000 nM; in experiment [3] it was 53 nM; in experiment [4], 26000 nM.
In the case of `COc1ccc(C[C@H](NC(=O)[C@@H](NC(=O)[C@H](Cc2ccc(OC)cc2)NC(=O)c2ncccc2Br)C(C)C)B(O)O)cc1`, the IC50 in experiment [1] came to 13 nM; in experiment [2] it was 17000 nM; in experiment [3] it was 61 nM; in experiment [4], 20000 nM.
Take `COc1ccc(C[C@H](NC(=O)[C@@H](NC(=O)[C@H](Cc2ccc(OC)cc2)NC(=O)c2cc(Br)ccn2)C(C)C)B(O)O)cc1`: the IC50 stood at 47 nM in experiment [1], 14000 nM in experiment [2], 95 nM in experiment [3] and 17000 nM in experiment [4].
On to `COc1ccc(C[C@H](NC(=O)[C@@H](NC(=O)[C@H](Cc2ccc(OC)cc2)NC(=O)c2ccc(Br)cn2)C(C)C)B(O)O)cc1`, for which the IC50 in experiment [1] was 46 nM; in experiment [2] it was 14000 nM; in experiment [3], 93 nM; in experiment [4], 24000 nM.
As for `COc1ccc(C[C@H](NC(=O)[C@@H](NC(=O)[C@H](Cc2ccc(OC)cc2)NC(=O)c2cccc(Br)n2)C(C)C)B(O)O)cc1`, the IC50 is 44 nM in experiment [1], 14000 nM in experiment [2], 92 nM in experiment [3] and 27000 nM in experiment [4].
On to `COc1ccc(C[C@H](NC(=O)[C@@H](NC(=O)[C@H](Cc2ccc(OC)cc2)NC(=O)c2cc(C(F)(F)F)ccn2)C(C)C)B(O)O)cc1`, for which the IC50 in experiment [1] came to 53 nM; in experiment [2] it was 20000 nM; in experiment [3] it was 150 nM; in experiment [4], 25000 nM.
For the compound `COc1ccc(C[C@H](NC(=O)[C@@H](NC(=O)[C@H](Cc2ccc(OC)cc2)NC(=O)c2ccc(C(F)(F)F)cn2)C(C)C)B(O)O)cc1`, the IC50 is 47 nM in experiment [1], 19000 nM in experiment [2], 110 nM in experiment [3] and 28000 nM in experiment [4].
On to `COc1ccc(C[C@H](NC(=O)[C@@H](NC(=O)[C@H](Cc2ccc(OC)cc2)NC(=O)c2ncccc2O)C(C)C)B(O)O)cc1`, for which the IC50 was 52 nM in experiment [1], more than 40000 nM in experiment [2], 390 nM in experiment [3] and 29000 nM in experiment [4].
Take `COc1ccc(C[C@H](NC(=O)[C@@H](NC(=O)[C@H](Cc2ccc(OC)cc2)NC(=O)c2cccc(O)n2)C(C)C)B(O)O)cc1`: the IC50 worked out at 340 nM in experiment [1], 21000 nM in experiment [2], 240 nM in experiment [3] and 26000 nM in experiment [4].
In the case of `COc1ccc(C[C@H](NC(=O)[C@@H](NC(=O)[C@H](Cc2ccc(OC)cc2)NC(=O)c2ncccc2OC)C(C)C)B(O)O)cc1`, the IC50 in experiment [1] turned out to be 41 nM; in experiment [2] it was 31000 nM; in experiment [3] it was 130 nM; in experiment [4] it was 26000 nM.
Regarding `COc1ccc(C[C@H](NC(=O)[C@@H](NC(=O)[C@H](Cc2ccc(OC)cc2)NC(=O)c2cc(OC)ccn2)C(C)C)B(O)O)cc1`, the IC50 in experiment [1] worked out at 13 nM; in experiment [2], 16000 nM; in experiment [3], 87 nM; in experiment [4], 20000 nM.

Values taken from ChEMBL document CHEMBL1255509, “Structure-activity relationship of boronic acid derivatives of tyropeptin: proteasome inhibitors” (Bioorg Med Chem Lett, 2010).
